Assay results reported in ChEMBL document CHEMBL1147969, “Synthesis of some novel heterocyclic compounds derived from diflunisal hydrazide as potential anti-infective and anti-inflammatory agents” (2007).
Values after ≈ are worked out from the molar mass of the structure shown. Active and inactive are the calls of the source.

Legend:
Human alphaherpesvirus 1 [1] = assay: Antiviral activity against TK positive HSV1 KOS-induced cytopathogenicity at 16 ug/mL; assay type: functional, organism-based
Coxsackievirus B4 = assay: Antiviral activity against Coxsackie virus B4-induced cytopathogenicity at 16 ug/mL; assay type: functional, organism-based
Mus musculus [2] = assay: Antiinflammatory activity against BALB/c mouse assessed as inhibition of carrageenan-induced paw edema at 50 mg/kg, po after 4 hrs; assay type: functional
Summary of the method: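 Mice were fasted on the last day (water only) and dosed by gavage at 50 mg/kg, suspended in 0.5% methyl cellulose; controls got vehicle, six mice per group. After 60 min, 0.5 mg/mL carrageenan in saline was injected subplantar into the right hind paw, with saline in the left. The right–left thickness difference was read by microcaliper at 4 h. % inhibition = (n−n0)/n×100 versus control.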

Punta Toro virus = assay: Antiviral activity against Punta Toro virus-induced cytopathogenicity at 16 ug/mL; assay type: functional, organism-based
Sindbis virus [3] = assay: Antiviral activity against Sindbis virus-induced cytopathogenicity at 16 ug/mL; assay type: functional, organism-based
Mus musculus [4] = assay: Antinociceptive activity against mouse assessed as paw withdrawal latency at 50 mg/kg, po after 60 mins by hot plate test; assay type: functional
Summary of the method: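 Hot plate was set at 55 °C. Latency to jumping or hind-paw licking was recorded before and 60 min after oral dosing at 50 mg/kg, or vehicle, with a 30 s cutoff. Groups had at least eight mice each. Testing was done between 2:00 and 4:00 pm.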

Human alphaherpesvirus 1 [5] = assay: Antiviral activity against acyclovir resistant TK positive HSV1 KOS-induced cytopathogenicity at 16 ug/mL; assay type: functional, organism-based
Proteus vulgaris [6] = assay: Antimicrobial activity against Proteus vulgaris KUKEM1329 by disk diffusion method at 300 ug/disc; assay type: functional
Summary of the method: (§1)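 For broth microdilution, inocula came from 12 h broth cultures adjusted to 0.5 McFarland. Test agents in 10% DMSO were serially diluted twofold (7.8–500) in nutrient broth. Wells were shaken 20 s at 300 rpm and incubated 24 h. Clear wells were plated on nutrient agar to check growth. MIC was the lowest concentration inhibiting growth. Each compound was screened twice per organism.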

Proteus vulgaris [7] = assay: Antimicrobial activity against Proteus vulgaris A161 […]; assay type: functional; summary of the method: as §1
Human alphaherpesvirus 2 = assay: Antiviral activity against HSV2-induced cytopathogenicity at 16 ug/mL; assay type: functional, organism-based
Streptococcus pyogenes [8] = assay: Antimicrobial activity against Streptococcus pyogenes KUKEM676 by disk diffusion method at 300 ug/disc; assay type: functional
Summary of the method: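 Mueller-Hinton agar was spread with 10^8 CFU/mL bacteria. 6 mm discs held 300 per disc of test agent, with DMSO discs as negative controls. Plates were incubated 24 h, at 37 °C for clinical strains or 27 °C for plant-associated strains. Zone of inhibition diameter in mm was measured. Each assay was repeated twice.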

Sindbis virus [9] = assay: Antiviral activity against Sindbis virus-induced cytopathogenicity at 9.6 ug/mL; assay type: functional, organism-based
Streptococcus pyogenes [10] = assay: Antimicrobial activity against Streptococcus pyogenes ATCC 176 by microwell dilution method; assay type: functional; summary of the method: as §1
Streptococcus pyogenes [11] = assay: Antimicrobial activity against Streptococcus pyogenes KUKEM676 by microwell dilution method; assay type: functional; summary of the method: as §1
Enterococcus faecalis = assay: Antimicrobial activity against Enterococcus faecalis ATCC […] by microwell dilution method; assay type: functional; summary of the method: as §1
Trichophyton rubrum [12] = assay: Antifungal activity against Trichophyton rubrum at 300 ug/disc after 72 hrs by disk diffusion method; assay type: functional
Summary of the method: (§2)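 Disc diffusion was run on potato dextrose agar seeded with 10^4 spore/mL. 6 mm discs each carried 300 per disc of test agent. DMSO-impregnated discs served as negative controls. Plates were incubated 72 h, at 27 °C for plant-associated isolates or 37 °C for clinical isolates. The read-out was inhibition zone diameter in mm. Each assay was repeated twice.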

Aspergillus versicolor [13] = assay: Antifungal activity against Aspergillus variecolor at 300 ug/disc after 72 hrs by disk diffusion method; assay type: functional; summary of the method: as §2
Trichophyton benhamiae [14] = assay: Antifungal activity against Trichophyton mentagrophytes at 300 ug/disc after 72 hrs by disk diffusion method; assay type: functional, Arthroderma benhamiae; summary of the method: as §2
Aspergillus flavus [15] = assay: Antifungal activity against Aspergillus flavus at 300 ug/disc after 72 hrs by disk diffusion method; assay type: functional; summary of the method: as §2
Escherichia coli = assay: Antimicrobial activity against Escherichia coli A1 by microwell dilution method; assay type: functional; summary of the method: as §1
Trichophyton rubrum [16] = assay: Antifungal activity against Trichophyton rubrum after 72 hrs by agar dilution method; assay type: functional
Summary of the method: (§3)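 Fungal isolates were screened on agar dilution plates. Test agents in 10% DMSO were mixed into potato dextrose agar containing 0.5% v/v Tween 20, over a range of 7.8–500. Plates were spot-inoculated with 10^4 spore/mL and held 72 h, at 27 °C for plant isolates or 37 °C for clinical isolates. MIC was the lowest concentration with no growth. Each test was repeated at least twice.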

Aspergillus versicolor [17] = assay: Antifungal activity against Aspergillus variecolor after 72 hrs by agar dilution method; assay type: functional; summary of the method: as §3
Aspergillus flavus [18] = assay: Antifungal activity against Aspergillus flavus after 72 hrs by agar dilution method; assay type: functional; summary of the method: as §3
Trichophyton benhamiae [19] = assay: Antifungal activity against Trichophyton mentagrophytes after 72 hrs by agar dilution method; assay type: functional, Arthroderma benhamiae; summary of the method: as §3
Proteus vulgaris [20] = assay: Antimicrobial activity against Proteus vulgaris KUKEM1329 by disk diffusion method at 10 ug/disc; assay type: functional; conditions: read-out: IZ
Streptococcus pyogenes [21] = assay: Antimicrobial activity against Streptococcus pyogenes ATCC 176 by disk diffusion method at 10 ug/disc; assay type: functional; conditions: read-out: IZ
Streptococcus pyogenes [22] = assay: Antimicrobial activity against Streptococcus pyogenes KUKEM676 by disk diffusion method at 10 ug/disc; assay type: functional; conditions: read-out: IZ
Proteus vulgaris [23] = assay: Antimicrobial activity against Proteus vulgaris A161 by disk diffusion method at 10 ug/disc; assay type: functional; conditions: read-out: IZ

C=CCNc1nnc(-c2cc(-c3ccc(F)cc3F)ccc2O)s1
Activity (Human alphaherpesvirus 1 [1]): Active
Activity (Coxsackievirus B4): Active
inhibition in vivo at 50 mg/kg (Mus musculus [2]): 57.2%
Activity (Punta Toro virus): Active
Activity (Sindbis virus [3]): Active
Paw withdrawal latency (Mus musculus [4]): 13.9 s
Activity (Human alphaherpesvirus 1 [5]): Active

COc1ccc(Nc2nnc(-c3cc(-c4ccc(F)cc4F)ccc3O)o2)cc1
inhibition in vivo at 50 mg/kg (Mus musculus [2]): 35.3%
Paw withdrawal latency (Mus musculus [4]): 12 s

Cn1c(-c2cc(-c3ccc(F)cc3F)ccc2O)n[nH]c1=S
inhibition in vivo at 50 mg/kg (Mus musculus [2]): 56.9%
inhibition zone (IZ) (Proteus vulgaris [6]): 8 mm
inhibition zone (IZ) (Proteus vulgaris [7]): 10 mm
Paw withdrawal latency (Mus musculus [4]): 16.4 s

C=CCNc1nnc(-c2cc(-c3ccc(F)cc3F)ccc2O)o1
inhibition in vivo at 50 mg/kg (Mus musculus [2]): 36.6%
Paw withdrawal latency (Mus musculus [4]): 9.8 s
Activity (Human alphaherpesvirus 2): Active

CCNc1nnc(-c2cc(-c3ccc(F)cc3F)ccc2O)s1
inhibition in vivo at 50 mg/kg (Mus musculus [2]): 50.2%
Paw withdrawal latency (Mus musculus [4]): 13.5 s

CO/N=C(\C(=O)N[C@@H]1C(=O)N2C(C(=O)[O-])=C(C[N+]3(C)CCCC3)CS[C@H]12)c1csc(N)n1 [CEFEPIME]
MIC (Streptococcus pyogenes [8]): 31.2 µg/mL (≈ 65 µM)

Cc1ccc(Nc2nnc(-c3cc(-c4ccc(F)cc4F)ccc3O)s2)cc1
inhibition in vivo at 50 mg/kg (Mus musculus [2]): 43.5%
Paw withdrawal latency (Mus musculus [4]): 14.5 s

CNc1nnc(-c2cc(-c3ccc(F)cc3F)ccc2O)s1
Activity (Sindbis virus [9]): Active
Activity (Human alphaherpesvirus 1 [1]): Active
Activity (Coxsackievirus B4): Active
inhibition in vivo at 50 mg/kg (Mus musculus [2]): 45.4%
Activity (Punta Toro virus): Active
Activity (Sindbis virus [3]): Active
Paw withdrawal latency (Mus musculus [4]): 13.5 s
Activity (Human alphaherpesvirus 1 [5]): Active

O=C(O)c1cc(-c2ccc(F)cc2F)ccc1O [DIFLUNISAL]
inhibition in vivo at 50 mg/kg (Mus musculus [2]): 24.2%
Paw withdrawal latency (Mus musculus [4]): 19.1 s

COc1ccc(Nc2nnc(-c3cc(-c4ccc(F)cc4F)ccc3O)s2)cc1
inhibition in vivo at 50 mg/kg (Mus musculus [2]): 55.3%
Paw withdrawal latency (Mus musculus [4]): 19.2 s

COc1ccc(-n2c(-c3cc(-c4ccc(F)cc4F)ccc3O)n[nH]c2=S)cc1
inhibition zone (IZ) (Streptococcus pyogenes [10]): 10 mm
MIC (Streptococcus pyogenes [8]): 125 µg/mL (≈ 304 µM)
inhibition in vivo at 50 mg/kg (Mus musculus [2]): 53.5%
inhibition zone (IZ) (Proteus vulgaris [6]): 10 mm
Paw withdrawal latency (Mus musculus [4]): 15 s
inhibition zone (IZ) (Streptococcus pyogenes [11]): 9 mm
inhibition zone (IZ) (Enterococcus faecalis): 12 mm

CCN[C@@H]1C[C@H](N)[C@@H](O[C@H]2OC(CN)=CC[C@H]2N)[C@H](O)[C@H]1O[C@H]1OC[C@](C)(O)[C@H](NC)[C@H]1O [NETILMICIN]
MIC (Trichophyton rubrum [12]): 15.6 µg/mL (≈ 32.8 µM)
MIC (Aspergillus versicolor [13]): 62.5 µg/mL (≈ 131 µM)
MIC (Trichophyton benhamiae [14]): 31.2 µg/mL (≈ 65.7 µM)
MIC (Aspergillus flavus [15]): 15.6 µg/mL (≈ 32.8 µM)

Oc1ccc(-c2ccc(F)cc2F)cc1-c1nnc(Nc2ccccc2)s1
inhibition zone (IZ) (Escherichia coli): 16 mm
inhibition zone (IZ) (Streptococcus pyogenes [10]): 18 mm
inhibition in vivo at 50 mg/kg (Mus musculus [2]): 43%
inhibition zone (IZ) (Proteus vulgaris [6]): 16 mm
inhibition zone (IZ) (Proteus vulgaris [7]): 14 mm
Paw withdrawal latency (Mus musculus [4]): 16.5 s

Oc1ccc(-c2ccc(F)cc2F)cc1-c1nnc(Nc2ccccc2)o1
inhibition in vivo at 50 mg/kg (Mus musculus [2]): 39.5%
Paw withdrawal latency (Mus musculus [4]): 12 s

Oc1ccc(-c2ccc(F)cc2F)cc1-c1nnc(NC2CCCCC2)o1
inhibition in vivo at 50 mg/kg (Mus musculus [2]): 23.8%
Paw withdrawal latency (Mus musculus [4]): 12 s

CCn1c(-c2cc(-c3ccc(F)cc3F)ccc2O)n[nH]c1=S
MIC (Trichophyton rubrum [12]): 15.2 µg/mL (≈ 45.7 µM)
inhibition zone (IZ) (Trichophyton rubrum [16]): 16 mm
Activity (Coxsackievirus B4): Active
inhibition zone (IZ) (Aspergillus versicolor [17]): 14 mm
MIC (Aspergillus versicolor [13]): 31.2 µg/mL (≈ 93.7 µM)
inhibition in vivo at 50 mg/kg (Mus musculus [2]): 46.2%
inhibition zone (IZ) (Proteus vulgaris [6]): 9 mm
MIC (Aspergillus flavus [15]): 31.2 µg/mL (≈ 93.7 µM)
inhibition zone (IZ) (Proteus vulgaris [7]): 9 mm
Paw withdrawal latency (Mus musculus [4]): 17.1 s
inhibition zone (IZ) (Aspergillus flavus [18]): 16 mm

Oc1ccc(-c2ccc(F)cc2F)cc1-c1nnc(NC2CCCCC2)s1
inhibition in vivo at 50 mg/kg (Mus musculus [2]): 41.4%
Paw withdrawal latency (Mus musculus [4]): 12.5 s

Cc1ccc(-n2c(-c3cc(-c4ccc(F)cc4F)ccc3O)n[nH]c2=S)cc1
inhibition in vivo at 50 mg/kg (Mus musculus [2]): 51.6%
Paw withdrawal latency (Mus musculus [4]): 14.2 s

C=CCn1c(-c2cc(-c3ccc(F)cc3F)ccc2O)n[nH]c1=S
inhibition zone (IZ) (Escherichia coli): 12 mm
inhibition zone (IZ) (Aspergillus versicolor [17]): 10 mm
inhibition zone (IZ) (Streptococcus pyogenes [10]): 12 mm
MIC (Streptococcus pyogenes [8]): 62.2 µg/mL (≈ 180 µM)
MIC (Aspergillus versicolor [13]): 62.5 µg/mL (≈ 181 µM)
inhibition in vivo at 50 mg/kg (Mus musculus [2]): 73%
inhibition zone (IZ) (Proteus vulgaris [6]): 9 mm
inhibition zone (IZ) (Trichophyton benhamiae [19]): 14 mm
MIC (Trichophyton benhamiae [14]): 31.2 µg/mL (≈ 90.5 µM)
MIC (Aspergillus flavus [15]): 31.2 µg/mL (≈ 90.5 µM)
inhibition zone (IZ) (Proteus vulgaris [7]): 10 mm
Paw withdrawal latency (Mus musculus [4]): 16.8 s
inhibition zone (IZ) (Streptococcus pyogenes [11]): 14 mm
inhibition zone (IZ) (Aspergillus flavus [18]): 14 mm
inhibition zone (IZ) (Enterococcus faecalis): 10 mm

Oc1ccc(-c2ccc(F)cc2F)cc1-c1n[nH]c(=S)n1C1CCCCC1
inhibition in vivo at 50 mg/kg (Mus musculus [2]): 64.4%
inhibition zone (IZ) (Proteus vulgaris [6]): 12 mm
inhibition zone (IZ) (Proteus vulgaris [7]): 10 mm
Activity (Sindbis virus [3]): Active
Paw withdrawal latency (Mus musculus [4]): 13.2 s

Oc1ccc(-c2ccc(F)cc2F)cc1-c1n[nH]c(=S)n1-c1ccccc1
Activity (Human alphaherpesvirus 1 [1]): Active
inhibition in vivo at 50 mg/kg (Mus musculus [2]): 36.3%
Paw withdrawal latency (Mus musculus [4]): 16 s

CNc1nnc(-c2cc(-c3ccc(F)cc3F)ccc2O)o1
inhibition in vivo at 50 mg/kg (Mus musculus [2]): 41.4%
Paw withdrawal latency (Mus musculus [4]): 10.9 s

Cc1ccc(Nc2nnc(-c3cc(-c4ccc(F)cc4F)ccc3O)o2)cc1
inhibition in vivo at 50 mg/kg (Mus musculus [2]): 33.8%
Paw withdrawal latency (Mus musculus [4]): 11.1 s

CC1COc2c(N3CCN(C)CC3)c(F)cc3c(=O)c(C(=O)O)cn1c23 (configuration not stated) [OFLOXACIN]
zone of inhibition at 10 µg/disc (Proteus vulgaris [20]): 13 mm
zone of inhibition at 10 µg/disc (Streptococcus pyogenes [21]): 10 mm
zone of inhibition at 10 µg/disc (Streptococcus pyogenes [22]): 13 mm
zone of inhibition at 10 µg/disc (Proteus vulgaris [23]): 12 mm

CCNc1nnc(-c2cc(-c3ccc(F)cc3F)ccc2O)o1
inhibition in vivo at 50 mg/kg (Mus musculus [2]): 36.8%
Paw withdrawal latency (Mus musculus [4]): 11 s
